RAD54 branch – inhibitors of human RAD54 branch migration | inhibition, % at 10.4 µM | RAD54 Holliday junction branch migration, FAM/BHQ fluorescence | AID 602329 | Q92698 | actives 0.14% (n = 360,000);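 active = mean normalized replicate activity at least 40 and at least half of replicates scoring 40 or more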;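 note: 0% = median of neutral control wells and 100% = median of positive control wells; inhibitors cause a drop in the FAM fluorescence signal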
Neddylation inh – inhibitors of human cullin neddylation; TR-FRET cullin neddylation, biochemical; calls only at 25 µM; actives 0.58% (n = 360,000); in the data active = inhibition above about 36%
Target sequence (P61081 whole entry, looked up): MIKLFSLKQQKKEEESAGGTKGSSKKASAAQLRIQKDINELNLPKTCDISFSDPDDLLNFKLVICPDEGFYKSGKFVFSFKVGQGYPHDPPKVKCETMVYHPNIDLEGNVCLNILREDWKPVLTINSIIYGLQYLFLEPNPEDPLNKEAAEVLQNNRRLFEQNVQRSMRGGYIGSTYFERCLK
Target sequence (Q13564 whole entry, looked up): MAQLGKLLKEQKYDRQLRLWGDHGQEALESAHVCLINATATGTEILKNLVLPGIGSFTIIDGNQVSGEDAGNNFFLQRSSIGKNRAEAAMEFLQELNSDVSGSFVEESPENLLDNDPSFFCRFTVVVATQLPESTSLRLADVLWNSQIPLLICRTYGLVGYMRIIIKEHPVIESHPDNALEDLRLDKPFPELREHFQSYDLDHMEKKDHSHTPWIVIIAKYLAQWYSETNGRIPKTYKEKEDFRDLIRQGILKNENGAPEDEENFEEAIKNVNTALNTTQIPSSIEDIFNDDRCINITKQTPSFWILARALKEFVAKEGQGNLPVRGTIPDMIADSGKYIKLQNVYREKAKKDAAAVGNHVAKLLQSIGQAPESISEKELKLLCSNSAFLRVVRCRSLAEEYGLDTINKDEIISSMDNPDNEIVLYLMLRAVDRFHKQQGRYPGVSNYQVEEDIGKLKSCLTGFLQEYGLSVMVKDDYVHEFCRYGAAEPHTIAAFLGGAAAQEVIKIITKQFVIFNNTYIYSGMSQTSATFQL
FID counter – displaces DNA intercalator in HCV helicase counter-screen; actives 0.17% (n = 290,000); inhibition, % at 7.9 µM; DNA fluorescent intercalator displacement, fluorescence; AID 1845; in the data active = inhibition above about 37%;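 note: 0% = vehicle and 100% = reference compound; higher means more ethidium bromide displaced from hairpin DNA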
Apaf-1 inh – inhibitors of human Apaf-1 apoptosome; O14727; reconstituted apoptosome caspase-3 activity, DEVD-Rh110 fluorescence; inhibition, % at 20 µM; actives 0.71% (n = 330,000); AID 489030; active = inhibition of at least 40% at 20 µM;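 note: plate controls were DMSO wells for no effect and DEVD-CHO caspase inhibitor wells for full effect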
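Material: reconstituted apoptosome with Apaf-1, cytochrome c, caspase-9, procaspase-3, dATP; medium: pH 7.5 Hepes buffer with CHAPS, BSA, DTT; also added: cytochrome c and DEVD-Rh110 substrate; timing: 30 min plus 50 min, RT; signal: Rh110 fluorescence intensity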
RAD52 anneal inh – RAD52 (human) annealing inhibition. inhibition, % at 18.7 µM. actives 0.46% (n = 360,000). AID 651710. recombinant RAD52 DNA annealing, FRET fluorescence. P43351;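 active = every replicate showing at least 50% inhibition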
UBC13 polyUb – blocks human UBC13 polyubiquitin chain formation; P61088; TR-FRET; inhibition, % at 20 µM; actives 0.47% (n = 330,000); AID 485273; in the data active = inhibition above about 45%, passing the limit was not always enough
Apaf-1 inh conf2 – confirmation of Apaf-1 inhibitors; shares compounds with Apaf-1 inh; reconstituted apoptosome, caspase-3 DEVD-Rh110 fluorescence; inhibition, % at 20 µM; actives 25% (n = 1,800); AID 504614;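 active = mean inhibition of at least 40% at 20 µM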;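 note: plate controls were DMSO wells for no effect and DEVD-CHO caspase inhibitor control wells for full effect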
Rh110 interf inh – interferes with Rh110 fluorescence, flagging false Apaf-1 inhibitors; Rh110 fluorescence interference, quenched caspase reaction; 1,800 tested, under 10 active; shares compounds with Apaf-1 inh; activation (fluorescence interference), % at 20 µM;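 active = signal rise of 40% or more at 20 µM, treated as a fluorescence artifact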
Apaf1 inh interf – counter-screen for Apaf-1 inhibitors: fluorescence interference, dose response | shares compounds with Apaf-1 inh | fluorescence interference counterscreen, Apaf-1 assay format | IC50, µM | 460 tested, under 10 active; call rule not given here
An asterisk follows results filed as active; i = inactive; nt = no result given; + = active, no number. Compounds with a hit are over-represented: about 1.6% of the library has one in this group of screens.

SMILES	RAD54 branch	Neddylation inh	FID counter	Apaf-1 inh	RAD52 anneal inh	UBC13 polyUb	Apaf-1 inh conf2	Rh110 interf inh	others
Oc1ccccc1Nc1nc(NCC2CCCO2)c2ccccc2n1 (stereo not drawn)	nt	i	18	13	nt	0	nt	nt
CCCCC[n+]1ccn(C2=C([O-])c3ccccc3C(=O)/C2=N\S(=O)(=O)c2ccccc2)c1	-2	i	-5	53*	nt	-91	62*	8	Apaf1 inh interf=>100
C[C@@H]1CN([C@@H](C)CO)C(=O)c2cc(-c3cccnc3)cnc2O[C@H]1CN(C)C(=O)c1ccccc1F	-5	nt	nt	nt	-2	nt	nt	nt
O=C(C1CC1)N1[C@@H](CO)[C@@H](c2ccccc2)C12CN(Cc1cccc(Cl)c1)C2	nt	nt	nt	nt	-251	nt	nt	nt
CCN(c1ccccc1)S(=O)(=O)c1ccc(Cl)c(NC(=O)Nc2ccc(Cl)cc2C#N)c1	0	i	-19	40*	-19	-9	44*	-4	Apaf1 inh interf=>100
C[C@@H]1CCCCO[C@@H](CN(C)S(=O)(=O)c2ccc(F)cc2)[C@@H](C)CN([C@@H](C)CO)C(=O)c2cc(NC(=O)Nc3ccccc3)ccc2O1	-8	nt	nt	nt	nt	nt	nt	nt
CC(C)NC(=O)N1CC2(C1)[C@@H](c1ccccc1)[C@@H](CO)N2C(=O)c1ccccn1	nt	nt	nt	nt	2	nt	nt	nt
CCCN(CC(=O)Nc1ccccc1C)C(=O)C1CCCN(C(=O)c2ccc(Cl)cc2)C1 (stereo not drawn)	-17	i	nt	48*	17	36	32	-4
O=C(Nc1ccc2c(c1)[C@H]1C[C@H](CC(=O)N3CCCCC3)O[C@@H](CO)[C@H]1O2)C1CCOCC1	1	nt	nt	nt	22	nt	nt	nt
CC(C)NC(=O)Nc1ccc2c(c1)C(=O)N([C@H](C)CO)C[C@H](C)[C@H](CN(C)C(=O)c1ccccc1)OCCCC[C@H](C)O2	0	nt	nt	nt	-3	nt	nt	nt
O=[N+]([O-])c1cc(CN2CCN(c3cccc(C(F)(F)F)c3)CC2)c2cccnc2c1O	nt	nt	-6	42*	-15	-42	24	5
Oc1ccc(NCc2ccccc2OCc2ccccc2)cc1	nt	i	0	90*	-11	5	18	6
Nc1nsc2ccccc12	0	i	5	-9	-7	-20	nt	nt
O=C(Cc1ccccc1)N[C@@H]1C=C[C@@H](CC(=O)N2CCOCC2)O[C@@H]1CO	-1	nt	nt	nt	8	nt	nt	nt
O=C(Oc1ccc[nH]c1=O)c1cc([N+](=O)[O-])cc([N+](=O)[O-])c1	-5	i	4	93*	-192	-10	12	6
CC(=O)Nc1ccc(S(=O)(=O)NC2=C(N3CCN(C)CC3)C(=O)c3ccccc3C2=O)cc1	8	i	13	60*	-19	-122	46*	7	Apaf1 inh interf=>100
CCC(=O)NC1=C(Cl)C(=O)C(NC(=O)CC)=C(Cl)C1=O	4	i	4	71*	-3	-41	11	1
Cc1ccc(-n2nc3ccc(N)cc3n2)c(C)c1	5	nt	-3	68*	-28	-1	32	14
C[C@@H]1CCCCO[C@H](CN(C)S(=O)(=O)c2cn(C)cn2)[C@H](C)CN([C@@H](C)CO)C(=O)c2cc(NC(=O)CCC(F)(F)F)ccc2O1	-4	nt	nt	nt	0	nt	nt	nt
CC1=NN(c2ccccc2)C(=O)/C1=C\c1ccc(Br)s1	nt	i	4	96*	-18	-8	38	1
C[C@@H]1CN([C@H](C)CO)C(=O)Cc2cc(NC(=O)Nc3ccc(F)cc3)ccc2O[C@@H]1CN(C)Cc1ccncc1	-6	nt	nt	nt	12	nt	nt	nt
COc1ccc(-c2cc(C(=O)O)c3c(C)nn(-c4ccccn4)c3n2)cc1	nt	nt	-12	-2	nt	16	nt	nt
Oc1ccc(N=Cc2ccc(OCc3ccccc3)cc2)cc1	-9	i	4	93*	-12	-5	17	-4
CCS(=O)(=O)N1CCC2(CC1)CN(Cc1ccc3c(c1)OCO3)[C@@H](CO)c1[nH]c3cc(OC)ccc3c12	nt	nt	nt	nt	-1	nt	nt	nt
CCO/C=C1\C(=O)N(c2ccccc2)C(=O)c2ccccc21	-9	nt	-2	2	nt	4	nt	nt
SMILES	RAD54 branch	Neddylation inh	FID counter	Apaf-1 inh	RAD52 anneal inh	UBC13 polyUb	Apaf-1 inh conf2	Rh110 interf inh	others
Cc1ccc(-n2cnnn2)cc1Cl	nt	i	-9	3	-9	0	nt	nt
CN1C(C(=O)NCC2CC2)CC2Cn3c(nc4cc5ccccc5cc43)C21 (stereo not drawn)	-2	i	nt	41*	-8	4	10	-2
CC(=O)N1[C@H](CO)[C@H](c2ccc(-c3cccnc3)cc2)[C@H]1CNC(=O)C1CC1	nt	nt	nt	nt	-13	nt	nt	nt
O=C(C[C@@H]1C[C@@H]2c3cc(NC(=O)C4CCC4)ccc3O[C@@H]2[C@@H](CO)O1)NCc1ccccc1F	9	nt	nt	nt	nt	nt	nt	nt
CCCCCCSc1ccc(-c2nc3ccc(C)cn3c2NCc2ccccc2)cc1OC	-2	nt	nt	41*	-13	8	21	-1
CCN(CC)C(=O)C1CCCN(C(=O)Nc2ccc3nsnc3c2)C1 (stereo not drawn)	6	nt	-15	71*	nt	18	12	5
Cc1cccc(N2CCN(C(=O)c3ccc4nc(-c5ccco5)c(-c5ccco5)nc4c3)CC2C)c1 (stereo not drawn)	-11	i	-31	60*	nt	-32	22	-1
O=[N+]([O-])c1ccccc1-c1ccc(C(=S)N2CCCC2)o1	-3	i	-1	47*	1	-46	40	2	Apaf1 inh interf=>100
CCN(CC(=O)Nc1c(F)cccc1F)C(=O)Cc1ccsc1	-6	i	nt	52*	-5	33	42*	9	Apaf1 inh interf=>100
COc1cc(-c2c(C#N)c(=O)[nH]c3c2c(C)nn3-c2ccccc2)ccc1O	-10	i	-39	42*	nt	12	43*	1	Apaf1 inh interf=>100
CCOC(=O)c1ccc2ncc(C(=O)OCC)c(NCCCN3CCOCC3)c2c1	34	i	19	-8	nt	4	nt	nt
CC(=O)N1CC2(C1)[C@@H](c1ccccc1)[C@H](CO)N2C(=O)c1ccncc1	nt	nt	nt	nt	0	nt	nt	nt
CCCC1=Nc2cc(C(=O)NCCCOC(C)C)ccc2Sc2ccccc21	-3	i	-33	25	nt	-2	nt	nt
CCN(CC)CCN(C(=O)c1ccc2c(c1)CCCC2)c1nc2ccc(OC)cc2s1	11	i	35	61*	12	4	19	7
Cc1nn(-c2ccccc2)c(N2CCCC2)c1/C=C1\N=C(c2ccc(OC(C)C)cc2)OC1=O	-15	i	-43	52*	nt	-46	17	6
O=C1C2=C(c3ccccc31)[N+](=O)[C@@H]1CCCC[C@@H]1N2[O-]	-6	i	2	75*	-16	-27	66*	-7	Apaf1 inh interf=>100
C[C@H]1CN([C@@H](C)CO)C(=O)c2cc(NC(=O)CCCN(C)C)ccc2O[C@@H]1CN(C)Cc1ccc(Cl)c(Cl)c1	1	nt	nt	nt	41	nt	nt	nt
Cc1noc(C)c1S(=O)(=O)Nc1ccc2c(c1)CC(=O)N([C@H](C)CO)C[C@H](C)[C@@H](CN(C)Cc1ccc(C(=O)O)cc1)O2	nt	nt	nt	nt	-11	nt	nt	nt
O=C(CSc1nnc(-c2ccc(F)cc2)n1CC1CCCO1)NCc1ccco1 (stereo not drawn)	-5	i	-10	54*	19	14	36	6

High-throughput results from PubChem BioAssay.
